Assay [1] addresses Vascular endothelial growth factor receptor 2 (Homo sapiens) (UniProt P35968). Kind of assay: Inhibition of N-terminal GST-tagged human KDR cytoplasmic domain (790 to 1356 residues) expressed in baculovirus expression system at […] using FAM-labeled peptide as substrate after 10 mins by mobility shift assay relative to control. A digest of the protocol:
(§1)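 Caliper mobility-shift kinase assay. Kinase in kinase base buffer was preincubated with compound for 10 min at room temperature. FAM-labelled peptide and ATP at Km were then added, and the reaction ran at 28 °C until quenched with buffer. Screening concentration was 1 µM. Percent inhibition = (max − conversion)/(max − min) × 100, with DMSO as max and a low control as min.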

For assay [2], the target named is Epidermal growth factor receptor (Homo sapiens, UniProt P00533). The assay can be described thus: Inhibition of N-terminal GST-tagged wild type human EGFR cytoplasmic domain (669 to 1210 residues) expressed in baculovirus expression system using FAM-labeled peptide as substrate after 10 mins by mobility shift assay.
The target in assay [3] is Epidermal growth factor receptor (Homo sapiens, UniProt P00533, DEL747/DEL747-750). The assay can be described thus: Inhibition of N-terminal GST-tagged human EGFR del 747-750 mutant cytoplasmic domain expressed in baculovirus expression system using FAM-labeled peptide as substrate after 10 mins by mobility shift assay.
The target in assay [4] is Fibroblast growth factor receptor 1 (Homo sapiens) (UniProt P11362). Kind of assay: Inhibition of N-terminal GST-tagged human FGFR1 cytoplasmic domain (398 to 822 residues) expressed in baculovirus expression system at […] using FAM-labeled peptide as substrate after 10 mins by mobility shift assay relative to control. A digest of the protocol: as §1
For the next assay, the system named is HCC827. The assay can be described thus: Antiproliferative activity against human HCC827 cells after 72 hrs by MTT assay. In kind it is functional, cell-based. Particulars: HCC827, 72 h. The method in brief:
(§2)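 Cells seeded at 3000/well in growth medium with 10% FBS and left overnight. Treated in triplicate for 72 h at nine concentrations (0.458 to 30,000 nM), with DMSO-only controls. MTT (5 mg/mL) added for the last 4 h, formazan dissolved in DMSO, absorbance read at 490 nm. IC50 from non-linear sigmoidal dose-response fit.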
On the technique in general: Formazan colour is commonly taken as a measure of viable cells.

The test system of the next assay is BEAS-2B. The assay can be described thus: Cytotoxicity against human BEAS2B cells after 72 hrs by MTT assay. In kind it is cell-based. A digest of the protocol:
as §2

The subject of the next assay is PC-9. Kind of assay: Antiproliferative activity against human PC9 cells after 72 hrs by MTT assay. In kind it is functional, cell-based. As to conditions: PC-9, 72 h. The method in brief:
as §2

The subject of the next assay is NCI-H3255. Kind of assay: Antiproliferative activity against human H3255 cells after 72 hrs by MTT assay. The format is functional, cell-based. Particulars: NCI-H3255, 72 h. A digest of the protocol:
as §2

A further assay concerns NCI-H1975. The assay can be described thus: Antiproliferative activity against human NCI-H1975 cells after 72 hrs by MTT assay. Particulars: NCI-H1975, 72 h. The format is functional, cell-based. The method in brief:
as §2

The next assay has as its system A-431. Kind of assay: Antiproliferative activity against human A431 cells after 72 hrs by MTT assay. The format is functional, cell-based. As to conditions: A-431, 72 h. The method in brief:
as §2

Drawing on ChEMBL document CHEMBL4265907, “Design, synthesis and pharmacological evaluation of N4,N6-disubstituted pyrimidine-4,6-diamine derivatives as potent EGFR inhibitors in non-small cell lung cancer” (Eur J Med Chem, 2018), this text covers inhibition and IC50 for 21 compounds.

Vascular endothelial growth factor receptor 2 (Homo sapiens), sequence (P35968 whole entry, the tested form may be a part): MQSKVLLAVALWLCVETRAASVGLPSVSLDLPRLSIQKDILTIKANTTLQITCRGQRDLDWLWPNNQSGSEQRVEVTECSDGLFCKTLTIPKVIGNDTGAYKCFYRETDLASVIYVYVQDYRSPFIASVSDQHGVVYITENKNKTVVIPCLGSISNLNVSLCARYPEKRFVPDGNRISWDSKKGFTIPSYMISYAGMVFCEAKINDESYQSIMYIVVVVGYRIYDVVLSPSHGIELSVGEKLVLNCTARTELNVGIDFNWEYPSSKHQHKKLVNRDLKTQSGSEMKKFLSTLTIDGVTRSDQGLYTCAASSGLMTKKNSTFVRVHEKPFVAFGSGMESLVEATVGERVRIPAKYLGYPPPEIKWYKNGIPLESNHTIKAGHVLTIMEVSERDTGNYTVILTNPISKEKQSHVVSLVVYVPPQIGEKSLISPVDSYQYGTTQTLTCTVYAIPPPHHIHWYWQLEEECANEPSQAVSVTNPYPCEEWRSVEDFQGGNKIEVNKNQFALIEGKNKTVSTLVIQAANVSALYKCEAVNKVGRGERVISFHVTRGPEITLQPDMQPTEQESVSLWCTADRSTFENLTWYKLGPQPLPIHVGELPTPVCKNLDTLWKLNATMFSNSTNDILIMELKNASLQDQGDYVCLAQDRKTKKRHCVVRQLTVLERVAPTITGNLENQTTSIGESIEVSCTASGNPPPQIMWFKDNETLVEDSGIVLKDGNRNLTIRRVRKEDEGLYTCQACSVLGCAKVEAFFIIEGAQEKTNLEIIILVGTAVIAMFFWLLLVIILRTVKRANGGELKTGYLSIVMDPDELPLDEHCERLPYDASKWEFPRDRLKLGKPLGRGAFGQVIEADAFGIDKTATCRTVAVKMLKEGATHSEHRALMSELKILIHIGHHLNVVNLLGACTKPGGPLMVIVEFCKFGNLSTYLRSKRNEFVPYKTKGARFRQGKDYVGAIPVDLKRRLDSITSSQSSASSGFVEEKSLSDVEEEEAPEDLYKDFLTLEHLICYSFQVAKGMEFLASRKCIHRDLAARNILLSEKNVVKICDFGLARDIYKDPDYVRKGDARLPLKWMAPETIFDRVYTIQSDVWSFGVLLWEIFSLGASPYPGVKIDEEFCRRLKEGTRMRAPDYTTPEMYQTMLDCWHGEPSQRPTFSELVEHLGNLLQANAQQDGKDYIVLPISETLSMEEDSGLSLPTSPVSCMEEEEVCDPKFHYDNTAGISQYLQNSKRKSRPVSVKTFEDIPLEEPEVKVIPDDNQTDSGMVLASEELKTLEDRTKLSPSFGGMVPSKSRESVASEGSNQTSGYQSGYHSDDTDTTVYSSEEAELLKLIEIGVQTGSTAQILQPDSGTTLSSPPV
Epidermal growth factor receptor (Homo sapiens, UniProt P00533), sequence (P00533 whole entry, the tested form may be a part): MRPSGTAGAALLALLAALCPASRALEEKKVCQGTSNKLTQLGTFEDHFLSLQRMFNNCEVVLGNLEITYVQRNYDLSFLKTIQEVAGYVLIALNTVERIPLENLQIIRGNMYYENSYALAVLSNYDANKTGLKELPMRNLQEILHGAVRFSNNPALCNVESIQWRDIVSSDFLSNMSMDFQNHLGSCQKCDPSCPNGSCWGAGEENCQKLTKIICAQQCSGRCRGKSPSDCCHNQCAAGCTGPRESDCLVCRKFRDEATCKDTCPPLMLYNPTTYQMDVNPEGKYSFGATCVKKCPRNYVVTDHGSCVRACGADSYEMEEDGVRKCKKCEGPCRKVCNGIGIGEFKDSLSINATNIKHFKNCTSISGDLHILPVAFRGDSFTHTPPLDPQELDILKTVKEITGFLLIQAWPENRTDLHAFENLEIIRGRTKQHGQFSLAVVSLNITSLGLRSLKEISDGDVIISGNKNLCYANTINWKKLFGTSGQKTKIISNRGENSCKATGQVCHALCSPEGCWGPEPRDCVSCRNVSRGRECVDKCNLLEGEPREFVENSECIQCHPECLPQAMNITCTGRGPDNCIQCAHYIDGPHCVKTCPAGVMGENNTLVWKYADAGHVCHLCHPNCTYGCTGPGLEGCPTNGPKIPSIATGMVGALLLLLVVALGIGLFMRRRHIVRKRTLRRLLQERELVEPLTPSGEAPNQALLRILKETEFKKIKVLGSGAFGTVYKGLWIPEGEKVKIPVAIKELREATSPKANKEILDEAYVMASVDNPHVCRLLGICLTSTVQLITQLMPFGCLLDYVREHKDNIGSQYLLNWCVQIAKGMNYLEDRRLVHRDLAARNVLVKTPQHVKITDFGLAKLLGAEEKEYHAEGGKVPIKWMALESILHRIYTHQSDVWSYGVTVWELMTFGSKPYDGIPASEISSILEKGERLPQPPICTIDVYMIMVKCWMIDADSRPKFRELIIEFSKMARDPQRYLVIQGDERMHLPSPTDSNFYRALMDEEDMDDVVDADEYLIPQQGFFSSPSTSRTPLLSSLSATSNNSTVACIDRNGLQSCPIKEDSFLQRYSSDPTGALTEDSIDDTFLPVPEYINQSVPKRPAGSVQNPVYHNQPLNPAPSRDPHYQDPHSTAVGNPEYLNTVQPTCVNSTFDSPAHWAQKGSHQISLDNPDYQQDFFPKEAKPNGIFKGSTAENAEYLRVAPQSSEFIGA
Epidermal growth factor receptor (Homo sapiens, UniProt P00533, DEL747/DEL747-750), sequence (P00533 with tags, fused parts or gaps DEL747/DEL747-750 limits assumed): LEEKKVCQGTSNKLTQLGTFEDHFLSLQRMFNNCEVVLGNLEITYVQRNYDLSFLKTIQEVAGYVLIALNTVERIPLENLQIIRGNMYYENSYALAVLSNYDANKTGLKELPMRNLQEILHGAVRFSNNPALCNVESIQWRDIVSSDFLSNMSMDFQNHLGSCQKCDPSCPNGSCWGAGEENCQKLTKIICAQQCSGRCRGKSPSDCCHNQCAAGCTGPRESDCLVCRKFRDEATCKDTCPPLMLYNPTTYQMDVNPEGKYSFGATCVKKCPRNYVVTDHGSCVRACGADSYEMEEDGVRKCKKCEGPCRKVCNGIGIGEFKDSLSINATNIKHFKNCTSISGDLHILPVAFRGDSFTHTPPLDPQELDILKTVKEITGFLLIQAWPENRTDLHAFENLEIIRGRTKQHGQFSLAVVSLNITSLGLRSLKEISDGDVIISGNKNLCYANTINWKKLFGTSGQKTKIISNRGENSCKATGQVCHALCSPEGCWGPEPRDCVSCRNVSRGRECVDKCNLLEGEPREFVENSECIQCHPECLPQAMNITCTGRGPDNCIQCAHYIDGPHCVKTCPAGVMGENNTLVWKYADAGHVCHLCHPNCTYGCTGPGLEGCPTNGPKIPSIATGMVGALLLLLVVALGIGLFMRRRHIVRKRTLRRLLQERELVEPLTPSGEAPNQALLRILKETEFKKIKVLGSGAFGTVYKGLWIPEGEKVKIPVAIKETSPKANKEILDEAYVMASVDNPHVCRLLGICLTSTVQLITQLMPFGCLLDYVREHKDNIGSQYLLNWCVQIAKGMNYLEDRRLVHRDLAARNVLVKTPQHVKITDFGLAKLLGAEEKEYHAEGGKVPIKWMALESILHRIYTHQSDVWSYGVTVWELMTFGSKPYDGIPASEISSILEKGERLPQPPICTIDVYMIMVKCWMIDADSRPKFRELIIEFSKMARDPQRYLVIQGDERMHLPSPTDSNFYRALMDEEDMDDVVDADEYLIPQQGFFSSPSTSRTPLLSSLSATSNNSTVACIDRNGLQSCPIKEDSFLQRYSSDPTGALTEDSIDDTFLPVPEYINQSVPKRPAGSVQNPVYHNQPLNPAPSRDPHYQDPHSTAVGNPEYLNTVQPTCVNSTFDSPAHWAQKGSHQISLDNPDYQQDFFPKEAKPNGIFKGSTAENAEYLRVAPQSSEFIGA

For `CCOC(=O)c1ccc(Nc2cc(Nc3cccc(OC)c3)ncn2)cc1`, the inhibition in assay [1] is 11.7%; in assay [4], -9.3%. Further, the IC50 was above 10 µM in assay [2] and 1.19 µM in [3].
Regarding `O=C(O)CCC(=O)Nc1cc(Nc2ccc(Cl)cc2)ncn1`, the IC50 was 3.13 µM in the assay on HCC827; 19 µM with BEAS-2B; 0.79 µM in the assay with PC-9; 4.37 µM in the assay with NCI-H3255; 2.73 µM with NCI-H1975; above 10 µM in [2]. For the same compound, the figures for the IC50 (in [3]; in the assay with A-431) were 0.792 µM and 1.9 µM, respectively. Also, the inhibition in assay [1] was 15.7%; in [4], 5.2%.
For the compound `O=C(O)CCCC(=O)Nc1cc(Nc2ccccc2)ncn1`, the IC50 in the assay on HCC827 is 2.22 µM; in the assay on BEAS-2B, 17.9 µM; with PC-9, 0.94 µM; in the assay on NCI-H3255, 2.94 µM; with NCI-H1975, 1.85 µM; in [2] it was above 10 µM. Besides, the IC50 in assay [3] was 0.105 µM; with A-431, 1.19 µM. For the same compound, the inhibition in assay [1] is 4.9%; in assay [4], -4%.
Regarding `O=C(O)CCCC(=O)Nc1cc(Nc2ccc(Cl)cc2)ncn1`, the figures for the inhibition in assay [1] and in assay [4] were 18% and -7.2%, respectively. In addition, the 50% inhibitory concentration (IC50) was above 10 µM in [2] and 0.944 µM in assay [3].
In the same order, the values of `COc1ccc(OC)c(Nc2cc(NCCc3cccs3)ncn2)c1` are 14.6%, -8.2%, 0.125 µM and 0.102 µM.
On to `COc1ccc(OC)c(Nc2cc(Nc3ccc(N4CCN(C)CC4)cc3)ncn2)c1`, for which the IC50 is 24.3 µM with HCC827; 18.1 µM in the assay with BEAS-2B; above 30 µM in the assay with PC-9; above 30 µM in the assay on NCI-H3255; above 30 µM with NCI-H1975; 0.288 µM in assay [2]. For the same compound, the IC50 was above 10 µM in [3] and above 30 µM in the assay with A-431. Further, the inhibition in [1] worked out at 28.5%; in assay [4], 4.7%.
Regarding `CCOC(=O)CCC(=O)Nc1cc(Nc2cccc(Br)c2)ncn1`, the inhibition in assay [1] is 5.7%; in [4] it was -7.1%. The IC50 was above 10 µM in assay [2] and 0.933 µM in assay [3].
Regarding `CCNc1cc(Nc2cccc(Cl)c2)ncn1`, the inhibition in assay [1] is 6.9%; in assay [4] it was -7.7%. Also, the half-inhibitory concentration (IC50) in assay [2] was 0.17 µM; in assay [3], above 10 µM.
Consider `COc1ccc(OC)c(Nc2cc(NC(=O)CCCC(=O)O)ncn2)c1`, for which the inhibition in assay [1] was 23.6%; in assay [4], -3.7%. The concentration for half-maximal inhibition (IC50) was 0.068 µM in assay [2] and above 10 µM in assay [3].
As for `COc1ccc(OC)c(Nc2cc(Nc3ccc(F)cc3)ncn2)c1`, the IC50 in the assay on HCC827 was 1.72 µM; in the assay on BEAS-2B it was 18 µM; with PC-9, 0.64 µM; in the assay with NCI-H3255, above 30 µM; in the assay on NCI-H1975, above 30 µM; in assay [2] it was 0.336 µM. Moreover, the half-inhibitory concentration (IC50) is 0.208 µM in assay [3] and above 30 µM with A-431. Besides, the inhibition is 12.4% in assay [1] and -3.1% in [4].
Turning to `CCOC(=O)CCCC(=O)Nc1cc(Nc2cccc(Cl)c2)ncn1`, the IC50 in the assay on HCC827 is above 30 µM; with BEAS-2B, 21.1 µM; in the assay with PC-9, above 30 µM; with NCI-H3255, above 30 µM; in the assay with NCI-H1975, above 30 µM; in assay [2] it was 0.027 µM. The 50% inhibitory concentration (IC50) in assay [3] was above 10 µM; with A-431, 0.49 µM. Further, the values for the inhibition in assay [1] and in assay [4] were 16% and 0.5%, respectively.
Turning to `O=C(Nc1cc(Nc2ccc(Cl)cc2)ncn1)c1ccc(F)cc1`, the concentration for half-maximal inhibition (IC50) in the assay on HCC827 was above 30 µM; with BEAS-2B it was 18.6 µM; in the assay on PC-9, 0.82 µM; in the assay with NCI-H3255, above 30 µM; in the assay on NCI-H1975 it was 17.6 µM; in assay [2], above 10 µM. The 50% inhibitory concentration (IC50) in [3] is 1.41 µM; in the assay with A-431, above 30 µM. In addition, the figures for the inhibition in assay [1] and in assay [4] were 9.3% and 16.3%, respectively.
For `COc1cccc(Nc2cc(Nc3ccc(S(N)(=O)=O)cc3)ncn2)c1`, the inhibition in assay [1] was 12.4%; in assay [4] it was -8.8%. Also, the half-maximal inhibitory concentration (IC50) was above 10 µM in assay [2] and 1.23 µM in [3].
With `CCOc1ccc(Nc2cc(NC(=O)c3ccccc3)ncn2)cc1`, the IC50 was 7 µM with HCC827; 17.4 µM with BEAS-2B; 2.09 µM in the assay with PC-9; 9.17 µM in the assay with NCI-H3255; 7.07 µM in the assay with NCI-H1975; above 10 µM in assay [2]. For the same compound, the results for the IC50 (in [3]; in the assay with A-431) were 0.754 µM and 6.54 µM, respectively. The inhibition was 11.3% in assay [1] and -8.8% in assay [4].
As for `COc1cc(Nc2cc(Nc3ccc(Cl)cc3)ncn2)cc(OC)c1OC`, the inhibition in assay [1] stood at 37.1%; in assay [4], 1.2%. Besides, the IC50 in assay [2] was 0.901 µM; in [3], above 10 µM.
In the case of `O=C(Nc1cc(N2CCOCC2)ncn1)c1ccc(F)cc1`, the IC50 with HCC827 is 1.96 µM; in the assay with BEAS-2B, 20.9 µM; with PC-9, 0.87 µM; with NCI-H3255 it was 1.87 µM; in the assay on NCI-H1975 it was 1.97 µM; in [2], 0.131 µM. Besides, the half-maximal inhibitory concentration (IC50) was 0.063 µM in [3] and 1.13 µM with A-431. For the same compound, the figures for the inhibition in [1] and in assay [4] were 31% and 8.8%, respectively.
As to `O=C(O)CCCC(=O)Nc1cc(Nc2cccc(Br)c2)ncn1`, the inhibition in [1] was 6.5%; in assay [4], -1.1%. The IC50 in assay [2] was 0.07 µM; in assay [3], above 10 µM.
Consider `COc1cccc(Nc2cc(Nc3cccc(Cl)c3)ncn2)c1`, for which the IC50 in the assay on HCC827 is 4.04 µM; in the assay on BEAS-2B it was 17.6 µM; in the assay with PC-9, 1.66 µM; in the assay on NCI-H3255, above 30 µM; in the assay with NCI-H1975 it was above 30 µM; in assay [2], above 10 µM. Further, the IC50 came to 0.974 µM in [3] and 15.2 µM in the assay on A-431. In addition, the figures for the inhibition in [1] and in assay [4] were 19.2% and -3.8%, respectively.
Take `COc1ccc(OC)c(Nc2cc(Nc3ccc(S(N)(=O)=O)cc3)ncn2)c1`: the inhibition was 26.2% in assay [1] and -8.2% in assay [4]. The 50% inhibitory concentration (IC50) worked out at 0.779 µM in assay [2] and 0.467 µM in assay [3].
In the case of `Clc1ccc(Nc2cc(Nc3cccc(Cl)n3)ncn2)cc1`, the half-maximal inhibitory concentration (IC50) is above 30 µM in the assay on HCC827; 18.1 µM in the assay on BEAS-2B; 1.18 µM in the assay with PC-9; above 30 µM with NCI-H3255; above 30 µM in the assay with NCI-H1975; 0.324 µM in assay [2]. Besides, the IC50 is 0.229 µM in assay [3] and above 30 µM with A-431. The inhibition was 8.5% in assay [1] and -5.7% in assay [4].
Regarding `CCOC(=O)CCC(=O)Nc1cc(Nc2cc(OC)ccc2OC)ncn1`, the inhibition in [1] is 9.7%; in assay [4], -8.8%.

Usually inhibition stands for the change of the read-out against control, counted positive when it falls. In general, IC50 refers to the concentration needed to halve the response being measured.
